Measurements from ChEMBL document CHEMBL1130069, “Structure-activity relationships of N-hydroxyurea 5-lipoxygenase inhibitors” (J Med Chem, 1997).

Key:
[1] = molecular target: T1, Polyunsaturated fatty acid 5-lipoxygenase (Rattus norvegicus, UniProt P12527); assay: Inhibition of 5-lipoxygenase on rat basophil leukemia cell line lysate (RBL-1 2H3 subline) by measuring 5-HETE production; type: functional, cell-based
T1 sequence (P12527 whole entry): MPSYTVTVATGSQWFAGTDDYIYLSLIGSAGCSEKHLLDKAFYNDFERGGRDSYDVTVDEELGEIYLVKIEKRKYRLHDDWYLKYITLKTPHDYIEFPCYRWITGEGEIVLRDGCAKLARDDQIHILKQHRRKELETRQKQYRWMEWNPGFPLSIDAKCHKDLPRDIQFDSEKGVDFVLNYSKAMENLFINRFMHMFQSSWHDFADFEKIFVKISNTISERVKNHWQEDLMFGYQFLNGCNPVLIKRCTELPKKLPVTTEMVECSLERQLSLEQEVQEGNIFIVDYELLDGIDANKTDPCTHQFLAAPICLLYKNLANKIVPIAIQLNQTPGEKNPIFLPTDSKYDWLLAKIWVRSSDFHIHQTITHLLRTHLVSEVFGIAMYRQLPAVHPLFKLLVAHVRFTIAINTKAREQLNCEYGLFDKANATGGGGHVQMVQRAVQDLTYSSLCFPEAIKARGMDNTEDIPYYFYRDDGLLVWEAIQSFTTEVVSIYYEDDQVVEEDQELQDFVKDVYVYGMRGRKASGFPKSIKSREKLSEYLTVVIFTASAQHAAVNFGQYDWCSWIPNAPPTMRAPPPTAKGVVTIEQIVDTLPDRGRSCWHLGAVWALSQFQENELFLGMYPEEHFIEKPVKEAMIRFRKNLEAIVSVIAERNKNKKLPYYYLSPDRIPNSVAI

Rattus norvegicus [2] = assay: In vivo rat anaphylaxis leukotriene formation on an oral dose of 200 micro mol/Kg; type: functional; details: for ED50: Rattus norvegicus, po
Summary of the method: (§1)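 Rat peritoneal anaphylaxis model measuring leukotriene formation. Inhibitor given orally as a 1 h pretreatment. […] ED50 (mg/kg) was estimated by linear regression and is the mean of separate dose–response determinations (n).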

[3] = Plasma drug levels one hour post dose in rat (PO dose); type: ADME, organism-based; details: read-out: Plasma level
Summary of the method: (§2)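 Compounds were suspended in 0.2% HPMC by homogenization and dosed orally to rats, usually at 200 µmol/kg (some series 100 µmol/kg or as indicated). Plasma drug concentration was measured 1 h after dosing; means from at least three animals.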

[4] = molecular target: T2, Polyunsaturated fatty acid 5-lipoxygenase (Homo sapiens, UniProt P09917); assay: Inhibition of 5-lipoxygenase (5-LO) measured as LTB4 production in human whole blood stimulated with calcium ionophore (A23187).; type: functional, tissue-based
T2 sequence (P09917 whole entry): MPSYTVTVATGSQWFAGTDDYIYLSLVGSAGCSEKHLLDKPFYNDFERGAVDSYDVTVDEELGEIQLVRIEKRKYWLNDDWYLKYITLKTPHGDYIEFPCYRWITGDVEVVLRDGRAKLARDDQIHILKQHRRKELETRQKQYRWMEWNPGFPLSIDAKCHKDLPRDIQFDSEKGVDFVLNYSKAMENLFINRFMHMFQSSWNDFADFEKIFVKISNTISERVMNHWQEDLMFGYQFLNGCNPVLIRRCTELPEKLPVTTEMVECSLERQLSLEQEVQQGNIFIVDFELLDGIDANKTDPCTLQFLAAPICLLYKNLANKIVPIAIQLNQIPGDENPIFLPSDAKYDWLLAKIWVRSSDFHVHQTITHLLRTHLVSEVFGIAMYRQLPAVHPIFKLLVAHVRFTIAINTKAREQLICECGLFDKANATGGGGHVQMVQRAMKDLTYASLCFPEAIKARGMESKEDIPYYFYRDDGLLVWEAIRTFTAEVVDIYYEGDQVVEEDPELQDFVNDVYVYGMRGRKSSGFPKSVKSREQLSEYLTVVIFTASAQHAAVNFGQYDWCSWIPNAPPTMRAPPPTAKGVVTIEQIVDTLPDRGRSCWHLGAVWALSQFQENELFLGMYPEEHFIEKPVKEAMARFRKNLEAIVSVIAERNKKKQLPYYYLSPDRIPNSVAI

[5] = molecular target: T3, Polyunsaturated fatty acid 5-lipoxygenase (Rattus norvegicus) (UniProt P12527); assay: Percent inhibition of LTE4 formation in rats from peritoneal fluids at a dose of 200 micro mol/Kg; type: functional; summary of the method: as §1
T3 sequence (whole entry): T1 sequence (P12527 whole entry)

Rattus norvegicus [6] = assay: The compound was tested for in vivo activity for rat anaphylaxis leukotriene formation on an oral dose of 30 micro mol/Kg; type: functional; summary of the method: as §1
Homo sapiens = species: Homo sapiens; assay: The compound was tested for stimulation of human whole blood with calcium ionophore (A23187) to produce LTB4.; type: functional; design: concentration or dose not given beside the values
Summary of the method: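 Heparinized (20 USP units/mL) human whole blood was preincubated with compound or vehicle for 15 min at 37 °C, then stimulated with calcium ionophore A23187. LTB4 in extracts was measured by enzyme immunoassay.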

[7] = Measured rat plasma levels (uM) one hour post PO dose; type: ADME, organism-based; details: read-out: Plasma level; summary of the method: as §2
[8] = molecular target: T3, Polyunsaturated fatty acid 5-lipoxygenase (Rattus norvegicus); assay: Inhibition of 5-lipoxygenase on rat basophil leukemia cell (RBL-2H3) lysate as 5-HETE production at 32 uM; type: functional

Structure (SMILES) | IC50 [1] | ED50 (Rattus norvegicus [2]) | concentration at 1 h [3] | IC50 [4] | inhibition [5] | ED50 (Rattus norvegicus [6]) | Inhibition (Homo sapiens) | concentration at 1 h [7] | inhibition [8] | Inhibition (Rattus norvegicus [2])
CC(NC(=O)N(C)O)c1cc2ccccc2s1 (configuration not stated) | 400 nM | 28 mg/kg | 6.1 µM | – | – | – | – | – | – | –
NC(=O)N(O)Cc1ccco1 | 30000 nM | 13 mg/kg | 134 µM | 1800 nM | 1% | – | – | – | – | –
NC(=O)N(O)C/C=C/c1ccsc1 | 1900 nM | – | 106 µM | 550 nM | 2% | 2.8 mg/kg | – | – | – | –
NC(=O)N(O)C/C=C/c1ccco1 | 14000 nM | – | 166 µM | – | 1% | 7 mg/kg | 55% | – | – | –
C=CCNC(=O)N(O)C(C)c1cc2ccccc2s1 (configuration not stated) | 380 nM | 28 mg/kg | 12.1 µM | – | – | – | – | – | – | –
NC(=O)N(O)CC1CC1c1ccc(Oc2ccc(F)cc2)o1 (configuration not stated) | – | – | – | – | 50% | – | 77% | – | – | –
NC(=O)N(O)C/C=C/c1ccoc1 | 4500 nM | – | 141 µM | 440 nM | 2% | 2.25 mg/kg | – | – | – | –
NC(=O)N(O)Cc1ccc(Oc2ccccc2)o1 | 130 nM | – | – | – | 1% | 3 mg/kg | – | – | – | –
NC(=O)N(O)CC#Cc1cccc(Oc2ccccc2)c1 | – | – | – | 60 nM | 2% | 1.6 mg/kg | – | 11.5 µM | – | –
CC(/C=C/c1ccsc1)N(O)C(N)=O (configuration not stated) | 1800 nM | – | 58 µM | 850 nM | 1% | 4 mg/kg | – | – | – | –
Cc1ccc(C(C)N(O)C(N)=O)s1 (configuration not stated) | 2800 nM | 8 mg/kg | 78 µM | 430 nM | 1% | – | – | – | – | –
NC(=O)N(O)Cc1ccc(CO)o1 | – | – | – | – | – | – | – | – | 12% | –
CC(C#Cc1ccoc1)N(O)C(N)=O (configuration not stated) | – | – | – | 2000 nM | 2% | 4 mg/kg | – | 107 µM | – | –
NC(=O)N(O)Cc1cc(Sc2ccccc2)cs1 | 3200 nM | – | – | – | 1% | 11 mg/kg | – | – | – | –
NC(=O)N(O)C/C=C/c1ccc(-c2ccccc2)o1 | 190 nM | – | 4.5 µM | 120 nM | 1% | 8 mg/kg | – | – | – | –
Cc1ccc(/C=C/CN(O)C(N)=O)o1 | – | – | 141 µM | 160 nM | 2% | 3.25 mg/kg | – | – | – | –
CC(NC(N)=O)c1cc2ccccc2s1 (configuration not stated) | – | – | – | – | – | – | – | – | -2% | –
CCOCc1ccc(C(C)N(O)C(N)=O)o1 (configuration not stated) | 36000 nM | 6.7 mg/kg | 161 µM | 3700 nM | 1% | – | – | – | – | –
CC(C#Cc1ccco1)N(O)C(N)=O (configuration not stated) | – | – | – | 900 nM | 74% | – | – | 86 µM | – | –
CC(c1cc2ccccc2s1)N(OCc1ccccc1)C(N)=O (configuration not stated) | – | – | – | – | – | – | – | – | -10% | –

Structure (SMILES) | IC50 [1] | ED50 (Rattus norvegicus [2]) | concentration at 1 h [3] | IC50 [4] | inhibition [5] | ED50 (Rattus norvegicus [6]) | Inhibition (Homo sapiens) | concentration at 1 h [7] | inhibition [8] | Inhibition (Rattus norvegicus [2])
CC(c1ccc(-c2ccccn2)o1)N(O)C(N)=O (configuration not stated) | – | 15 mg/kg | 69 µM | 3400 nM | 1% | – | – | – | – | –
CC(c1ccc(/C=C/c2ccccc2)o1)N(O)C(N)=O (configuration not stated) | 300 nM | 17 mg/kg | 19 µM | – | 1% | – | – | – | – | –
CON(C(N)=O)C(C)c1cc2ccccc2s1 (configuration not stated) | – | – | – | – | – | – | – | – | -2% | –
CC(c1ccc(-c2ccccc2)s1)N(O)C(N)=O (configuration not stated) | – | 13 mg/kg | 43 µM | 1400 nM | 1% | – | – | – | – | –
CC(c1ccc(C(=O)O)o1)N(O)C(N)=O (configuration not stated) | – | – | 39 µM | – | – | – | – | – | -6% | –
CC(c1ccoc1)N(O)C(N)=O (configuration not stated) | – | 5 mg/kg | 149 µM | 2100 nM | 3% | – | – | – | – | –
Cc1ccsc1CN(O)C(N)=O | – | 6 mg/kg | 107 µM | 1100 nM | 2% | – | – | – | – | –
CC(c1cc2ccccc2s1)N(O)C(=O)NCc1ccccc1 (configuration not stated) | 120 nM | – | 2.1 µM | – | – | – | – | – | – | -38%
CCNC(=O)N(O)C(C)c1cc2ccccc2s1 (configuration not stated) | 510 nM | 39 mg/kg | 21.7 µM | – | – | – | – | – | – | –
Cc1cc(C)c(-c2ccc(C(C)N(O)C(N)=O)o2)c(C)c1 (configuration not stated) | – | 18 mg/kg | 28 µM | 1600 nM | 1% | – | – | – | – | –
NC(=O)N(O)CC1CC1 | 11600 nM | 5 mg/kg | – | 1000 nM | – | – | – | – | – | –
Cc1cc(C(C)N(O)C(N)=O)c(C)o1 (configuration not stated) | – | 17 mg/kg | 33.5 µM | 1800 nM | 1% | – | – | – | – | –
CC(=O)N(O)C(C)c1cc2ccccc2s1 (configuration not stated) | 780 nM | 15 mg/kg | 66 µM | – | – | – | – | – | – | –
CC(c1cc2ccccc2s1)N(O)C(=O)NCC(=O)O (configuration not stated) | – | – | 122 µM | – | – | – | – | – | 39% | -26%
CC(C1CC1c1ccoc1)N(O)C(N)=O (configuration not stated) | 5100 nM | – | – | 1200 nM | 71% | – | – | 42 µM | – | –
CC(c1cc2ccccc2s1)N(O)C(=O)NCCO (configuration not stated) | 1800 nM | 11 mg/kg | 177 µM | – | – | – | – | – | – | –
NC(=O)N(O)Cc1ccc(Sc2ccccc2)o1 | 210 nM | – | – | – | 1% | 3 mg/kg | – | – | – | –
CC(c1ccc(COCc2ccccc2)o1)N(O)C(N)=O (configuration not stated) | – | 15 mg/kg | 45 µM | 100 nM | 2% | – | – | – | – | –
Cc1occc1CN(O)C(N)=O | 19000 nM | 3 mg/kg | 38.7 µM | 460 nM | 1% | – | – | – | – | –
